Laboratory results as given in publication PMC2947195 (Biochemical Journal, 2010).
Residue numbers refer to the chain shown, from its start.

Legend:
Type in all cases: cell-based
wt hRFC = target: T1, wt hRFC (Homo sapiens, UniProt P41440); assay: [3H]MTX transport kinetics
T1 sequence (P41440 1-591): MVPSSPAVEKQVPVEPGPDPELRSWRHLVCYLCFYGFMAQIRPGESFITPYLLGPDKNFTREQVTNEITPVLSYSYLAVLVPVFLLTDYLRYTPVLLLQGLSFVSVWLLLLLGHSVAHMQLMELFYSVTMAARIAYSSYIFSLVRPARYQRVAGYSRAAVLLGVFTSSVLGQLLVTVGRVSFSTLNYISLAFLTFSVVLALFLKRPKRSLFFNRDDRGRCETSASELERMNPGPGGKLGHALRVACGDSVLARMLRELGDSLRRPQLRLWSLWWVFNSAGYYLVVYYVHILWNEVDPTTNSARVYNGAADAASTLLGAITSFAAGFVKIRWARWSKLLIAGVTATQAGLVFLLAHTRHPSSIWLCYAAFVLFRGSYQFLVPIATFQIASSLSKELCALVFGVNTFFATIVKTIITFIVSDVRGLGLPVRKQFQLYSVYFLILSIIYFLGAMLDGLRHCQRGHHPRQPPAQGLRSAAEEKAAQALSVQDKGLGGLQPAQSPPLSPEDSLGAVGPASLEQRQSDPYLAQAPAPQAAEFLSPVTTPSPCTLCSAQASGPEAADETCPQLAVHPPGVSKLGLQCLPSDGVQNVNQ
Summary of the method: (§1)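 Human hRFC-null K500E (K562 subline) cells were electroporated (155 V, 1000 μF) with wt or Ser313-mutant hRFC. Stable clones were selected in soft agar with G418 (1 mg/ml). [3H]MTX uptake was measured over 180 s in HBSS at 37 °C in a shaking water bath and expressed as pmol/mg protein (Lowry). Kt and Vmax came from Lineweaver–Burk plots, with Vmax normalized to densitometric Western blot hRFC levels. Three experiments, means±S.E.M.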

S313A hRFC = target: T2, S313A hRFC (Homo sapiens, UniProt P41440, S313A); assay: [3H]MTX transport kinetics
T2 sequence (P41440 1-591 S313A): T1 sequence (P41440 1-591) with S313A
Summary of the method: as §1

[1] = target: T3, S313F hRFC (Ser^313 replaced with phenylalanine) (Homo sapiens, UniProt P41440, S313F); assay: [3H]MTX uptake in transiently transfected R5 HeLa cells
T3 sequence (P41440 1-591 S313F): T1 sequence (P41440 1-591) with S313F
Summary of the method: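 Human R5 HeLa cells (transport-defective) were transiently transfected with Lipofectamine Plus, split at 24 h and assayed 24 h later. Uptake of 0.5 μM [3H]MTX ran for 2 min at 37 °C in HSM buffer (20 mM Hepes, 235 mM sucrose, pH 7.14 with MgO). Uptake was stopped with ice-cold PBS and cells solubilized in 0.5 M NaOH. Values in pmol/mg protein were normalized to HA-blot hRFC levels. Three experiments, means±S.E.M.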

S313T hRFC = target: T4, S313T hRFC (Homo sapiens, UniProt P41440, S313T); assay: [3H]MTX uptake in transiently transfected R5 HeLa cells; conditions: 0.5 μM [3H]MTX, 2 min, 37 °C, normalized to hRFC protein on Western blots
T4 sequence (P41440 1-591 S313T): T1 sequence (P41440 1-591) with S313T

[2] = K500E stable transfectant, mean±S.E.M., n=3
[3] = Vmax normalized to relative hRFC level on Western blots

Vmax (normalized)/Kt (wt hRFC): 2.44
Kt (wt hRFC; [2]): 1.89 ± 0.43 µM
Normalized Vmax (wt hRFC; [3]): 4.62±0.37
Vmax (normalized)/Kt (S313A hRFC): 0.18
Kt (S313A hRFC; [2]): 2.26 ± 0.44 µM
Normalized Vmax (S313A hRFC; [3]): 0.41±0.03
MTX transport [1]: abolished
[3H]MTX transport activity relative to wt hRFC (S313T hRFC): ~ 8%
Structure (SMILES): CN(Cc1cnc2nc(N)nc(N)c2n1)c1ccc(C(=O)N[C@@H](CCC(=O)O)C(=O)O)cc1 [MTX, methotrexate]
